Screening results (PubChem BioAssay)
Most compounds without a hit are left out; they make up all but 3.3% or so of the library.
SENP6 block = inhibitors of human SENP6 protease. hit rate 1.8% among 330,000. AID 2599. inhibition, % at 10 µM. Recombinant SENP6 catalytic domain, aminoluciferin luminescence. Q9GZR1;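 active means inhibition above about 50% at the single tested dose, limit read from the data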;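 further: plate controls were DMSO wells with enzyme for no effect and DMSO wells lacking enzyme for full effect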
Target sequence (Q9GZR1 628-1112 limits assumed): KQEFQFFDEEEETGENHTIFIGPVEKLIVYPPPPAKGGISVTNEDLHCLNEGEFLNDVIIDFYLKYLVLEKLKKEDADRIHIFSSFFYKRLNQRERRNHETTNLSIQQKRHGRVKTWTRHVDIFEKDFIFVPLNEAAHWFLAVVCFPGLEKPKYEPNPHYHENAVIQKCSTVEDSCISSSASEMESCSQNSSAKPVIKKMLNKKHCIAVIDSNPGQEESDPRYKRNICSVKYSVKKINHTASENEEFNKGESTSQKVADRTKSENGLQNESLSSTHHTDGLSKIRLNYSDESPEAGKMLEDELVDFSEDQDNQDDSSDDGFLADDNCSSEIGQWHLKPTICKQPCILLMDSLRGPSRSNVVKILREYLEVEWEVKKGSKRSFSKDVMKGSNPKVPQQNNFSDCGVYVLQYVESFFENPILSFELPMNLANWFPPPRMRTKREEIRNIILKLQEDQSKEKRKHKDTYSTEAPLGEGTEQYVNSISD
SENP8 block-1 = blocks human SENP8 cleavage of Nedd8 substrate; Q96LD8; recombinant SENP8, Nedd8 substrate fluorescence; inhibition, % at 20 µM; hit rate 0.64% among 360,000; in the data active means inhibition mostly above about 40%, no sharp cut-off; inactive means mostly below about 27%
SENP7 block = SENP7 protease inhibition; Q9BQF6; recombinant SENP7, Z-RLRGG-aminoluciferin luminescence, 40 min; inhibition, % at 5 µM; hit rate 1.5% among 330,000;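 active means inhibition above about 50% at the single test dose, limit read from the data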;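 further: plate controls were DMSO with enzyme for no effect and no enzyme buffer wells for full effect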
SENP8 block-2 = SENP8 protease inhibition; inhibition, % at 10 µM; Q96LD8; purified SENP8, Z-RLRGG-aminoluciferin cleavage, luminescence; hit rate 1.2% among 330,000; in the data active means inhibition above about 50%
CendR NRP1 mod = modulators of CendR peptide binding to human neuropilin-1. inhibition, % at 25 µM. O14786. hit rate 0.85% among 360,000. FAM-RPARPAR peptide binding to NRP-1, fluorescence polarization. AID 602438;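 active means inhibition or corrected inhibition above about 18%, plus a signal ratio from 0.5 to 1.5, limit read from the data, passing the limit was not always enough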
SENP1 inh = inhibitors of human SENP1 SUMO protease catalytic domain; Q9P0U3; recombinant SENP1 catalytic domain, CyPet-SUMO1-YPet FRET cleavage; inhibition, % at 10 µM; hit rate 0.21% among 360,000;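 active means inhibition at least 30% at 10 µM, raw YFP signal under a set limit, fluorescence ratio 0.5 to 1.5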;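 further: 0% = enzyme with DMSO and 100% = no enzyme wells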
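Test system: hSENP1 catalytic domain, recombinant; Amount: 20 pM final SENP1 enzyme; Medium: Tris pH 8 buffer plus EDTA, NaCl, BME, BSA, NP40, catalase; Schedule: 50 min enzyme reaction, room temperature, light-protected; Technique: FRET fluorescence in CFP and YFP emission channels; Controls: no-enzyme wells low, DMSO-plus-enzyme wells high control.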
* marks the source's active call; other numbers are inactive results; x = not tested or not shown.

SMILES | SENP6 block | SENP8 block-1 | SENP7 block | SENP8 block-2 | CendR NRP1 mod | SENP1 inh
CC(C)n1cc2c(N)ncnc2n1 | x | 6.8 | x | x | 1.5 | -0.7
CCOC(=O)c1c(CN(C)C)n(C)c2ccc(OC(C)=O)cc12 | 1.9 | 23.1 | 3.4 | 5.8 | 5.8 | 1.2
CCCC(=O)N1c2ccccc2C(=C2SC(C(=O)OC)=C(C(=O)OC)S2)C(=S)C1(C)C | 3.7 | 67.0* | 5.4 | 5.8 | 16.9 | 2.1
CC(C)=CCC/C(C)=C/CC/C(C)=C/CC/C(C)=C/CC1=C(C)C(=O)c2ccccc2C1=O | 13.3 | -20.2 | 4.6 | 8.8 | -18.8 | -27.3
CCOc1ccccc1N(CC(=O)N1CCOCC1)S(=O)(=O)c1ccc(SC)cc1 | x | 5.0 | x | x | 28.5* | 1.2
O=C1NNC(c2ccccc2)=N/C1=C\c1ccccc1 | 2.0 | 46.9* | 6.1 | 4.6 | 3.6 | 1.0
COc1ccccc1N(CC(=O)NCCSCc1ccccc1)S(=O)(=O)c1ccc(C)cc1 | 4.5 | 11.4 | -3.9 | 0.8 | 18.6* | 0.5
CCOC(=O)c1cnc2cc(-c3ccc(Cl)cc3)nn2c1N | -4.8 | -101.9 | 14.9 | -12.5 | 0.0 | -2.1
COc1cccc(-c2nc(-c3ccc(Br)o3)no2)c1 | 84.8* | 10.0 | 84.0* | 72.4* | -10.9 | 0.4
Cc1ccc(Nc2nc(N)nc(N)c2N=O)cc1C | x | 24.9 | x | x | 6.0 | 2.6
O=C(Nc1ccc2c(c1)OCO2)c1c[nH]c(=O)n(-c2ccc(F)cc2)c1=O | 5.4 | -2.8 | 4.1 | 3.1 | 20.2* | -2.5
O=C(CSCc1ccc(Br)cc1)Nc1ccc(S(=O)(=O)N2CCOCC2)cc1 | 0.8 | 16.5 | 1.1 | -1.8 | 10.3 | 1.1
Cn1c(CNc2ccccc2O)nc2ccccc21 | 9.8 | 13.4 | 28.5 | -6.7 | -2.4 | 1.6
C/C(=C\c1ccc2c(c1)OCO2)C1Nc2cccc3cccc(c23)N1 | 23.3 | 13.6 | 12.5 | 14.7 | 16.9* | -6.2
COc1cccc(NC(=O)C2(C)CCN2C(=O)CC2CC2)c1 (stereo unspecified) | x | -4.1 | x | x | -5.0 | 0.0
CCOc1cc(/C=N/n2cnnc2)ccc1OCC(=O)Nc1ccccc1OC | 1.9 | -21.1 | 3.8 | -0.5 | 20.0* | 4.1
COc1ccc(N/N=C(\C=N\O)C(=O)c2ccc(OC)cc2)cc1 | -25.5 | 44.2* | 5.0 | -3.4 | 2.3 | 4.5
CC(C1SC(=S)NC1=O)C1SC(=S)NC1=O (stereo unspecified) | x | 5.3 | x | x | -173.7 | -25.4
Cn1nc(C(=O)NCC(c2cccs2)N2CCOCC2)c2ccccc2c1=O (stereo unspecified) | -13.5 | -4.4 | -11.6 | -10.1 | 27.0* | -1.9
Cc1cc(NC(=O)CN(C)CC(=O)Nc2ccc(Cl)c(C(F)(F)F)c2)no1 | 8.2 | 8.6 | 12.5 | 7.9 | -5.5 | -1.3
O=C(NCC1COc2ccccc2O1)Nc1ccccc1F (stereo unspecified) | -0.1 | 4.5 | 0.8 | -8.8 | 19.3* | -0.6
CSc1ccc(CN2CCC(C)(Oc3ccccc3)C2)cc1 (stereo unspecified) | x | 16.5 | x | x | 1.1 | 0.1
CC1=CN2C(=N)/C(=C/c3ccc([N+](=O)[O-])o3)C(=O)N=C2S1 | x | 17.6 | x | x | 136.2 | 15.7
O=C1N/C(=N/O)S/C1=C/c1cccc([N+](=O)[O-])c1 | 57.4* | 30.3 | 12.8 | 18.6 | 4.0 | 1.3
Cc1ccccc1CS(=O)(=O)c1ccc(C(=O)N2CCOCC2)cc1[N+](=O)[O-] | 7.2 | 11.6 | 2.5 | 3.5 | 11.5 | 0.4
O=c1c2ccccc2nc2n1C(CSc1ccc(F)cc1)CS2 (stereo unspecified) | -0.8 | 11.4 | 1.6 | -3.7 | 28.9* | -0.4
O=c1c2cn[nH]c2nc(SCc2cc(=O)n3cc(Br)ccc3n2)n1-c1ccc(Br)cc1 | -7.8 | -135.0 | 5.7 | -20.1 | 32.3* | -1.9
Cn1nnnc1SCc1ccc(C(=O)Nc2ccccc2F)cc1 | 0.2 | 19.2 | 10.5 | -3.1 | -15.9 | -2.4
C[C@@H]1O[C@H](C2CCCCC2)Cc2[nH][nH]c(=O)c21 | x | 5.8 | x | x | -6.2 | -0.4
Nc1ccc(CCCC(=O)NCc2cccnc2)cc1 | x | 17.0 | x | x | -8.6 | 3.9
